Measured values from ChEMBL document CHEMBL4392869, “Possible Biosynthetic Products and Metabolites of Kainic Acid from the Red Alga Digenea simplex and Their Biological Activity” (J Nat Prod, 2019).

Tests used:
Format in all cases: organism-based
Settings in all cases: in vivo, icv_or_intrathecal
[1] = Toxicity in ddY mouse assessed as death time at 4.4 nmol dosed via intracerebroventricular injection
Procedure, shortened: (§1)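 Male ddY mice (11−13 g, 3 weeks old), three per compound. Doses, quantified by LC-MS against a weighed standard, were given in 10 μL water, injected slowly over 5 s into the ventricle: 2 mm lateral to the skull midline, 3 mm rostral to the anterior ear-base line, 3 mm deep. Water served as vehicle control. Death time and behavioural symptoms were recorded.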

[2] = Toxicity in ddY mouse assessed as induction of adverse symptoms at 4.4 nmol dosed via intracerebroventricular injection; procedure, shortened: as §1
[3] = Toxicity in ddY mouse assessed as induction of spasms at 2.2 nmol dosed via intracerebroventricular injection; procedure, shortened: as §1
[4] = Toxicity in ddY mouse assessed as induction of scratching at 2.2 nmol dosed via intracerebroventricular injection; procedure, shortened: as §1
[5] = Toxicity in ddY mouse assessed as induction of sudden jumping at 2.2 nmol dosed via intracerebroventricular injection; procedure, shortened: as §1
[6] = Toxicity in ddY mouse assessed as death time at 2.2 nmol dosed via intracerebroventricular injection; procedure, shortened: as §1
[7] = Toxicity in ddY mouse assessed as death time at 1.1 nmol dosed via intracerebroventricular injection; procedure, shortened: as §1
[8] = Toxicity in ddY mouse assessed as induction of spasms at 1.1 nmol dosed via intracerebroventricular injection; procedure, shortened: as §1
[9] = Toxicity in ddY mouse assessed as induction of scratching at 1.1 nmol dosed via intracerebroventricular injection; procedure, shortened: as §1
[10] = Toxicity in ddY mouse assessed as induction of sudden jumping at 1.1 nmol dosed via intracerebroventricular injection; procedure, shortened: as §1
[11] = Toxicity in ddY mouse assessed as induction of adverse symptoms at 2.2 nmol dosed via intracerebroventricular injection; procedure, shortened: as §1

CC(C)=CCN[C@H](C(=O)O)[C@H](O)CC(=O)O (relative stereo)
Activity [1]: Non-Toxic | Activity [2]: Non-Toxic

C=C(C)[C@@]1(O)CN[C@H](C(=O)O)[C@H]1CC(=O)O
Activity [3]: Toxic | Activity [4]: Toxic | Activity [5]: Toxic | Activity [6]: Non-Toxic

C=C(C)[C@H]1CN[C@H](C(=O)O)[C@H]1CC(=O)O [KAINIC ACID]
Time [7]: 15 to 30 min | Activity [8]: Toxic | Activity [9]: Toxic | Activity [10]: Toxic

C=C(C)[C@]1(O)CN[C@H](C(=O)O)[C@H]1CC(=O)O
Activity [11]: Non-Toxic | Activity [6]: Non-Toxic

CC(C)=CCN[C@@H](CCC(=O)O)C(=O)O
Activity [1]: Non-Toxic | Activity [2]: Non-Toxic
